# Publication PMC6373376 (Clinical Pharmacokinetics, 2018)
# Where two headings read alike, the source gives them in different places.
# What was measured:
# [1] = cited from earlier work
# [2] = same dosing regimen, ref unpublished data; cited from earlier work
# [3] = assay type: in vivo, human; conditions: for T½ / Tlag / AUC(0-t) / AUC(0-inf) / Cmax / Tmax / half-life / Vd/F: Study B part 1, siponimod 0.25 mg single dose; for AUC / AUC(0-t) / AUC(0-inf) / Cmax / Tmax / half-life / Vd/F: human, plasma, oral, 0.25 mg; for AUC: AUC24, Study B part 1, siponimod 0.25 mg single dose; for AUC(0-t): AUClast; for half-life: T½; for Vd/F: VZ/F
# CYP3A4 = conditions: cited from earlier work
# [4] = cited from earlier work; remark: listed apart in the source
# [5] = Study B: safety/tolerability; assay type: in vivo, human
# In short: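 Healthy subjects genotyped for CYP2C9. Part 1: single oral 0.25 mg test compound to *1/*1 (n = 12), *2/*3 (n = 6) and *3/*3 (n = 6), then 42-day washout. Part 2: poor metabolisers only, 0.25 mg on days 1–2 and 0.5 mg on day 3. Safety covered all AEs and SAEs, cardiac monitoring, haematology, blood chemistry and urinalysis, in all dosed subjects.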
# [6] = cited from earlier work; remark: listed apart in the source
# CYP2C9 = conditions: cited from earlier work
# [7] = assay type: in vivo, human; conditions: for Tlag / Tmax: median (range)
# [8] = assay type: in vivo, human
# [9] = Study A: safety/tolerability; assay type: in vivo, human
# In short: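 Healthy adults; open-label, two-period, single-sequence design. Period 1: single oral 4 mg test compound on day 1. Period 2: azole CYP2C9 inhibitor 200 mg twice on day 1, then 200 mg once daily days 2–19, with 4 mg test compound on day 3. Washout 14–21 days. Safety covered all AEs and SAEs, physical exams, vital signs, ECG and lab tests, in everyone given at least one dose.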
# [10] = CYP2C9*1/*1, geometric mean (CV%)
# [11] = CYP2C9*2/*3, geometric mean (CV%)
# [12] = CYP2C9*3/*3, geometric mean (CV%)
# [13] = single-ascending dose 0.1–75 mg
smiles,measurement,setting,value
CCc1cc(/C(C)=N/OCc2ccc(C3CCCCC3)c(C(F)(F)F)c2)ccc1CN1CC(C(=O)O)C1 [Siponimod],Tolerability of multiple doses,[1]; doses up to 20 mg daily for 28 days,well tolerated
same,Time to steady-state of plasma siponimod,"[1]; multiple-ascending dose 0.3–20 mg, 28 days, 48 healthy subjects",approximately 6 days
same,Effective elimination half-life (T½),"[1]; multiple-ascending dose 0.3–20 mg, range",22 to 38 h
same,Tmax observed in historical data,[2],1.35 h
same,T½,[3]; [10],28.1 (18.5) h
same,Tlag,"[3]; CYP2C9*1/*1, median (range)",0.25 (0.00–0.50) h
same,T½,[3]; [11],50.9 (31.7) h
same,Tlag,"[3]; CYP2C9*2/*3, median (range)",0.25 (0.00–0.50) h
same,Tlag,"[3]; CYP2C9*3/*3, median (range)",0.50 (0.00–0.50) h
same,AUC,[3]; [10],31.6 ng·h/mL
same,AUC,[3]; [11],44.7 ng·h/mL
same,AUC,[3]; [12],42.7 ng·h/mL
same,AUC(0-t),[3]; [10],68.6 ng·h/mL
same,AUC(0-t),[3]; [11],140 ng·h/mL
same,AUC(0-t),[3]; [12],266 ng·h/mL
same,AUC(0-inf),[3]; [10],70.5 ng·h/mL
same,AUC(0-inf),[3]; [11],144 ng·h/mL
same,AUC(0-inf),[3]; [12],271 ng·h/mL
same,Cmax,[3]; [11],2.45 ng/mL
same,Cmax,[3]; [12],2.35 ng/mL
same,Tmax,"[3]; CYP2C9*1/*1, median (range)",4 h
same,Tmax,"[3]; CYP2C9*2/*3, median (range)",5 h
same,Tmax,"[3]; CYP2C9*3/*3, median (range)",4 h
same,half-life,[3]; [11],51 h
same,half-life,[3]; [12],126 h
same,Vd/F,[3]; [10],144 L
same,Vd/F,[3]; [11],127 L
same,Vd/F,[3]; [12],167 L
same,Contribution of CYP3A4 to metabolism (formation of M5),CYP3A4,18.5%
same,Predicted increase in siponimod AUC in the presence of fluconazole,[4]; SimCYP simulation,two to three
same,First-pass effect estimated by SimCYP,[4]; ref unpublished data,~5 % of the administered dose
same,Deaths or SAEs,[5]; Study B,No deaths or SAEs were reported
same,Subjects reporting at least one AE,"[5]; Study B part 2, 12 subjects",25%
same,Headache (most prevalent AE) incidence,"[5]; Study B, in both parts",8.3%
same,Single-dose maximum tolerated dose (MTD),"[6]; healthy subjects, single-ascending dose range study, ref unpublished data",25 mg
same,Earliest time measurable in plasma postdose,"[6]; single-ascending dose 0.1–75 mg, 98 healthy subjects",0.25 h
same,Time at which Cmax was reached postdose,[6]; [13],3 to 8 h
same,"Time at which Cmax was reached, minimum–maximum",[6]; [13],0.25 to 24 h
same,"T½, mean range","[6]; single-ascending dose study, ref unpublished data",27 to 57 h
same,Contribution of CYP2C9 to metabolism (formation of M5),CYP2C9,79.2%
same,Contribution of the CYP2C9 pathway to total metabolic clearance (fm),CYP2C9; determined in vitro,79%
same,Increase in Cmax in the presence of fluconazole,[7]; Study A,10%
same,Tlag,"[7]; Study A, siponimod 4 mg + steady-state fluconazole",0 (0–0) h
same,CL/F,"[7]; Study A, siponimod 4 mg alone, geometric mean (CV%)",3.6 L/h
same,Tlag,"[7]; Study A, siponimod 4 mg alone",0.25 (0–0.5) h
same,Tmax,"[7]; Study A, siponimod 4 mg alone",4.0 (2.0–8.1) h
same,AUC(0-inf),"[7]; human, plasma, oral, 4 mg",1120 ng·h/mL
same,Cmax,"[7]; human, plasma, oral, 4 mg",31.2 ng/mL
same,Vd/F,"[7]; human, plasma, oral, 4 mg",210 L
same,Tmax,"[7]; human, plasma, oral, 4 mg, Tmax, Study A, siponimod 4 mg alone",~4 h
same,AUC(0-t),"[7]; human, plasma, po, 4 mg",1110 ng·h/mL
same,AUC24 on day 3 higher versus the dose titration study data,"[8]; Study B part 2, CYP2C9*2/*3, comparison with ref 15",1.4 fold
same,AUC24 on day 3 higher versus the dose titration study data,"[8]; Study B part 2, CYP2C9*3/*3, comparison with ref 15",1.7 fold
same,Tmax,"[8]; human, plasma, po, 0.5 mg",6 h
same,AUC,"[8]; human, plasma, po, 0.5 mg, AUC24, Study B part 2, day 3, CYP2C9*2/*3, mean",125 ng·h/mL
same,AUC,"[8]; human, plasma, po, 0.5 mg, AUC24, Study B part 2, day 3, CYP2C9*3/*3, mean",148 ng·h/mL
same,Deaths or SAEs,[9]; Study A,No deaths or SAEs were reported
same,Subjects who experienced AEs,"[9]; Study A period 1, siponimod 4 mg alone",79%
same,Subjects who experienced AEs,"[9]; Study A period 2, siponimod + fluconazole",73%
